Laboratory results from paper PMC6379907 (Advanced biosystems, 2018).
Where two headings read alike, the source gives them in different places.

Tests used:
S. aureus USA300 [1] = tested on: S. aureus USA300
S. aureus USA300 [2] = assay: Membrane permeation, propidium iodide probe; format: cell-based, Staphylococcus aureus; details: peptides at 3.1 μM; antibiotics at their MIC values
Procedure, shortened: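 Serially diluted test compound was combined with propidium iodide (20 μM) and bacteria in TSB at final OD600 ~0.1. Incubated at 37°C with shaking at 100 rpm. Fluorescence (ex 584 nm, em 620 nm) was read every 5 min for 2 h. Each condition was run in duplicate.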

fungal protease K = details: cited from earlier work
chymotrypsin = details: cited from earlier work
[3] = S. aureus USA300, MIC values used in Figure 9B

Compound: CCCCCCCCCC(=O)N[C@@H](Cc1c[nH]c2ccccc12)C(=O)N[C@H](CC(N)=O)C(=O)N[C@@H](CC(=O)O)C(=O)N[C@@H]1C(=O)NCC(=O)N[C@@H](CCCN)C(=O)N[C@@H](CC(=O)O)C(=O)N[C@H](C)C(=O)N[C@@H](CC(=O)O)C(=O)NCC(=O)N[C@H](CO)C(=O)N[C@@H]([C@H](C)CC(=O)O)C(=O)N[C@@H](CC(=O)c2ccccc2N)C(=O)O[C@@H]1C [daptomycin]
- MIC of antibiotics (S. aureus USA300 [1]; USA300, 20 h): 0.78 µM

Compound: CO[C@H]1/C=C/O[C@@]2(C)Oc3c(C)c(O)c4c(O)c(cc(O)c4c3C2=O)NC(=O)/C(C)=C\C=C\[C@H](C)[C@H](O)[C@@H](C)[C@@H](O)[C@@H](C)[C@H](OC(C)=O)[C@@H]1C [rifamycin]
- MIC of antibiotics (S. aureus USA300 [1]; [3]): 0.2 µM
- membrane permeation of S. aureus USA300 (PI fluorescence) (S. aureus USA300 [2]): no membrane permeation

Compound: CN[C@H](CC(C)C)C(=O)N[C@H]1C(=O)N[C@@H](CC(N)=O)C(=O)N[C@H]2C(=O)N[C@H]3C(=O)N[C@H](C(=O)N[C@H](C(=O)O)c4cc(O)cc(O)c4-c4cc3ccc4O)[C@H](O)c3ccc(c(Cl)c3)Oc3cc2cc(c3O[C@@H]2O[C@H](CO)[C@@H](O)[C@H](O)[C@H]2O[C@H]2C[C@](C)(N)[C@H](O)[C@H](C)O2)Oc2ccc(cc2Cl)[C@H]1O [vancomycin]
- MIC of antibiotics (S. aureus USA300 [1]; [3]): 0.78 µM
- membrane permeation of S. aureus USA300 (PI fluorescence) (S. aureus USA300 [2]): no membrane permeation

Compound: GF-17: synthetic peptide of LL-37 residues 17–32 plus an extra N-terminal glycine (FKRIVQRIKDFLRNLV; extra N-terminal glycine)
- resistance to fungal protease K (fungal protease K): but not GF-17, is resistant
- resistance to chymotrypsin (chymotrypsin): but not GF-17, is resistant
